Reference: paper PMC7522377 (International Journal of Pharmaceutics: X, 2020)
Counter-ions that a name gives are not always drawn.

How the values were obtained:
VEGF receptor = assay: Immunohistochemical staining of PDX tumor sections; assay type: in vivo, human; conditions: PDX tumor tissue of treated mice
Outline: (§1)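 PDX tumours from treated mice were excised, PBS-washed, fixed 24 h in 10% buffered formalin and moved to 70% ethanol. Sections were immunostained for the target protein, dehydrated, coverslipped and scanned as whole slides at 40×. Staining was scored on the IHC scale (0, 1+, etc.).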

MiaPaCa-2 cells [1] = assay: Cytotoxicity in 3D spheroid culture, Alamar blue assay; assay type: cell-based; conditions: Homo sapiens, MIA PaCa-2, 48 h, read-out: IC50 μM (3D MiaPaCa-2 culture)
Outline: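 MiaPaCa-2 cells were seeded at 3.0 × 10⁴/well in spheroid-forming plates and grown 72 h to form spheroids. Half the medium was then replaced with drug in growth medium for 48 h at 37 °C, 5% CO2. Resazurin (0.05%) was added for 4 h, and fluorescence was read at ex 560/580, em 590/610 nm to give percent viability.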

HER2 = assay: Immunohistochemical staining of PDX tumor sections; assay type: in vivo, human; conditions: PDX tumor tissue of treated mice
Outline: as §1

PPCL-46 cells [2] = assay: Cytotoxicity in 2D culture, Alamar blue assay; assay type: cell-based; conditions: Homo sapiens, 48 h, read-out: IC50 μM (2D PPCL-46 culture), 48 h treatment, mean ± SEM, n = 3
Outline: (§2)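 Cells in DMEM (high glucose, 10% FBS, 1% PenStrep) were seeded at 1 × 10³/well and kept at 37 °C, 5% CO2. At 70–75% confluence they were treated for 48 h in triplicate per concentration; GemHCl ran 5–60 μM, diluted from a PBS stock into medium. Viability: 0.05% resazurin added for 4 h, fluorescence read at ex 560/580, em 590/610 nm; percent viable cells calculated; n = 3.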

[3] = Pharmacokinetic study after single intravenous bolus; assay type: in vivo; conditions: mice, iv bolus 30 mg/kg Gem equivalent, one-compartment model
Outline: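 Normal healthy mice were grouped as control, gemcitabine hydrochloride, or test compound. Each received a single intravenous bolus of 30 mg/kg gemcitabine equivalent; controls got 0.9% NaCl saline. Gemcitabine was measured in blood and tissue supernatants by peak area. Recovery was checked against control supernatants spiked with 0.5 μg/mL gemcitabine. Groups were compared by t-test.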

liver and kidney tissues = assay: Acute toxicity: histology; assay type: in vivo, mice; conditions: 30 mg/kg Gem equivalent, single iv bolus, H&E staining
Outline: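 Normal healthy mice got one IV bolus of test compound or GemHCl at 30 mg/kg gemcitabine equivalent; controls got none. Liver and kidneys were rinsed in PBS and fixed in 10% neutral buffered formalin for 48 h at room temperature. Tissue was paraffin-embedded, cut at 5 μm, H&E-stained and examined by light microscopy at 20×.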

[4] = Acute toxicity: liver enzymes activity; assay type: in vivo, mice; conditions: serum
Outline: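 Blood was drawn 24 h after one IV dose of 30 mg/kg gemcitabine equivalent; controls were untreated. Serum was spun at 3500 rpm for 6 min, serially diluted, and run in triplicate in kit enzyme/substrate mixes at 37 °C. AST: glutamate standard, 450 nm. ALT: pyruvate standard, 595 nm. Activity = product formed × dilution / (reaction time × sample volume).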

MiaPaCa-2 cells [5] = assay: Cytotoxicity in 2D culture, Alamar blue assay; assay type: cell-based; conditions: Homo sapiens, MIA PaCa-2, 48 h, read-out: IC50 μM (2D MiaPaCa-2 culture)
Outline: as §2

PPCL-46 cells [6] = assay: Cytotoxicity and spheroid integrity in 3D spheroid culture, Alamar blue assay; assay type: cell-based, human
EGFR = assay: Immunohistochemical staining of PDX tumor sections; assay type: in vivo, human; conditions: PDX tumor tissue of treated mice
Outline: as §1

[7] = 24 h after 30 mg/kg Gem equivalent iv, mean ± SD, n = 3

Nc1ccn([C@@H]2O[C@H](CO)[C@@H](O)C2(F)F)c(=O)n1 [GemHCl, Gemcitabine Hydrochloride]
VEGF receptor expression (IHC score) (VEGF receptor): IHC 3+ | IC50 (MiaPaCa-2 cells [1]): 55.8 ± 1.2 µM | HER2 expression (IHC score) (HER2): IHC 2+ | IC50 (PPCL-46 cells [2]): 75.5 ± 1.9 µM | AUC (0-t) [3]: 28200 ± 4300 ng·h/mL | Vss (volume of distribution at steady state) [3]: 21.7 ± 3.6 μg/(μg/mL) | histopathological examination of kidney and liver compared to control (liver and kidney tissues): no significant morphological changes | AST level compared with control group ([4]; 30 mg/kg Gem equivalent): no statistically significant elevation | ALT [4, 7]: 232 ± 28 mUnits/mL | AST [4, 7]: 85 ± 9 mUnits/mL | IC50 (MiaPaCa-2 cells [5]): 45.7 ± 1.4 µM | IC50 (PPCL-46 cells [6]; Homo sapiens, 48 h, read-out: IC50 μM (3D PPCL-46 culture)): 95.2 ± 1.4 µM | PPCL-46 spheroidal integrity after treatment (PPCL-46 cells [6]; varying concentrations, images of spheroids): smaller surface spheroidal area with less non-spheroidal shapes | EGFR expression (IHC score) (EGFR): IHC 1+
